The results in this text go back to article PMC11166183 (Inorganic chemistry, 2024).

A word on the pEC50: it is the EC50 on a negative log10 scale, so that one unit is a factor of ten.

Data set [1] concerns SK-MEL-28 cells. The data set is described as follows: Dark cytotoxicity and photocytotoxicity in normoxia, resazurin cell viability. It counts as cell-based, human. In short, it runs like this:
(§1)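 Cells adhered 3–5 h at 37°C, then were dosed at 1 nM to 300 μM. After a 13–22 h DLI, light plates received 100 J cm−2 of broadband visible (400–700 nm, 21 mW cm−2), green (523 nm) or red (633 nm, ±2.5 nm, 18 mW cm−2) light. Dark plates stayed incubated. Viability was read by resazurin after 24 h at 37°C. EC50 came from sigmoidal fits; PI = dark EC50/light EC50.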

Data set [2] has as its system A549 cells. The description is as above. Format: cell-based, human. In short, it runs like this: as §1
A short description of data set [3]: Lipophilicity by shake-flask method. Format: physicochemical. As to conditions: chloride salts, 1-octanol / 10 mM phosphate buffer pH 7.4.
Data set [4] concerns SK-MEL-28 cells. The data set is described as follows: Dark cytotoxicity and photocytotoxicity in hypoxia. It counts as cell-based, human. Particulars: hypoxia 1% O2, regardless of light treatment. The essentials:
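Cells were moved to a 1% O2 chamber for 2–3 h after adhesion, then dosed (1 nM to 300 μM). After an 18 h DLI, dissolved O2 was checked by optical probe. Light plates were sealed with low-permeability film and illuminated outside the chamber (~1.5 h). All plates were then held in normoxia (37°C, 5% CO2) for 20–23 h before resazurin read-out. EC50 came from sigmoidal fits; PI = dark/light ratio. Each run was done in triplicate.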

Where [5] appears, read: any light condition (visible, 523 nm, 633 nm; 100 J cm−2), normoxia.
Where [6] appears, read: read-out: dark EC50, no light, normoxia.

pEC50: −log10 of the molar value. Read-outs that look alike come from different tables or passages of the source.

For “rac-[Ru(4,4′-btfmb)2(IP-2T)](Cl)2 [Ru-2T]”, the “drop in activity with green light versus visible light” value in data set [1] (523 nm vs visible, normoxia) came to 3 fold. Besides, the “PI (dark EC50 / green EC50)” value in data set [1] (523 nm, 100 J cm−2, normoxia, representative replicate (repeat 0)) was found to be 91. The pEC50 in data set [1] (read-out: green EC50, 523 nm, 100 J cm−2, normoxia, representative replicate (repeat 0)) is 5.72; in data set [2] (read-out: visible EC50, visible light 400–700 nm, 100 J cm−2, normoxia), 5.86. Also, in data set [1] (visible light, normoxia), the “enhancement in visible photocytotoxicity relative to Ru-1T” value stood at 36 fold. Also, the “PI (dark EC50 / visible EC50)” value in data set [2] (visible light 400–700 nm, 100 J cm−2, normoxia) was 127. The “log Do/w” value in data set [3] is “positive”.

As to “rac-[Ru(4,4′-btfmb)3](Cl)2 [[Ru(4,4′-btfmb)3]^2+, reference compound]”, the photocytotoxic activity entry in data set [1] (setting [5]) and in data set [2] (setting [5]) was “inactive” in each case. Besides, the pEC50 in data set [1] (setting [6]) and in data set [2] (setting [6]) was under 3.52 each time. Besides, the photocytotoxic effect entry in data set [4] is “no photocytotoxic effect”.
